Screening data deposited in PubChem by Johns Hopkins Ion Channel Center.
Only some compounds are listed: those with a hit (about 3.7% of all), similar ones and a draw of the others.
hERG rescue – compounds protecting human hERG from proarrhythmic drug block. activation (rescue from dofetilide block), less the hit threshold, % at 10 µM. CHO-hERG, FluxOR thallium flux, dofetilide IC70 present. actives 0.51% (n = 310,000). AID 1511. Q12809;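 active = activation above the mean of controls blocked by dofetilide plus 5 SD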;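 note: thallium influx through hERG after potassium depolarization seen as dye fluorescence rise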
KCNQ1 act – potentiates or activates the human KCNQ1 potassium channel; CHO-K1 KCNQ1, thallium flux FluxOR fluorescence; stronger effect = higher value; B-score at 10 µM; AID 2648; P51787; actives 0.35% (n = 310,000);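 active = fluorescence ratio B-score, a plate-corrected score, at least three library SD, with initial intensity B-score within 5 SD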
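Medium – assay buffer, equal DMSO in all wells · Material – CHO-K1 cell line with stable KCNQ1 potassium channel expression · Signal – kinetic FluxOR thallium fluorescence, 10-s 1-Hz baseline, 110-s post-stimulus read · Compound – single concentration per compound, DMSO matched to controls · Schedule – 37 °C overnight plating, 90-min dark dye load, 20-min compound pretreatment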
KCNK9 block – human KCNK9 channel inhibition. Q9NPC2. HEK293 KCNK9, FluxOR thallium flux fluorescence; stronger effect = lower value. B-score at 10 µM. actives 1.2% (n = 310,000);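 active = ratio B-score over 3 SD below the library mean, with starting fluorescence within 5 SD of its mean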;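 note: negative B-score means less thallium flux so channel inhibition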
Kir21 inh – inhibitors of mouse Kir2.1 inward-rectifier potassium channel. B-score at 10 µM. HEK293-Kir2.1, FluxOR thallium flux fluorescence; stronger effect = lower value. AID 1672. actives 0.85% (n = 310,000);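 active = fluorescence ratio B-score at or below minus 3 SD of library scores, with starting-brightness B-score within 2 SD, cut at about -4.2 in these data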;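 note: channel flux triggered by added potassium and thallium sulfate stimulus; B-score of peak minus minimum fluorescence over baseline after thallium stimulus; more negative B-score means stronger Kir2.1 block with less thallium influx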
KCNQ1 inh – inhibitors of human KCNQ1 potassium channel | CHO-K1 KCNQ1, FluxOR thallium flux fluorescence; stronger effect = higher value | P51787 | actives 1.3% (n = 310,000) | AID 2642 | B-score at 10 µM;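 active = compounds whose thallium flux B-score, printed positive for inhibition, exceeds three library SD while starting fluorescence stays within three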;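 note: channel opened by potassium depolarization with thallium stimulus after 20 min compound exposure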
KCNK3 inh – human KCNK3 channel inhibition, primary screen; CHO-KCNK3 thallium flux, FluxOR fluorescence; stronger effect = lower value; B-score at 10 µM; actives 0.84% (n = 340,000); AID 602410;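 active = B-score under library mean minus 4 SD, starting fluorescence ratio at most library mean plus 5 SD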;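 note: more negative B-score means stronger inhibition of thallium flux through KCNK3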
Target sequence (O14649 whole entry, looked up): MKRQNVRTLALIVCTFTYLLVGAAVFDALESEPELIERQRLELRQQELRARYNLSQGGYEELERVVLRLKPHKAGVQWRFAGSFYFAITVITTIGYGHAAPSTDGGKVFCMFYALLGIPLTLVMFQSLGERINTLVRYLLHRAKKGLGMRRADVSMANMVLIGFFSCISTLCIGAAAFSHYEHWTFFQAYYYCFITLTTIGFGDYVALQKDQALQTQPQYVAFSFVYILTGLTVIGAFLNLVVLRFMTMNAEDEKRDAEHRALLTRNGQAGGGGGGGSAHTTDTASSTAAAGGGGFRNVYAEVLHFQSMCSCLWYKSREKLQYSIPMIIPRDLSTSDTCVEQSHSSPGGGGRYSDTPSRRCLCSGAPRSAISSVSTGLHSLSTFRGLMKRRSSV
Hits are given with their value; i = inactive; nt = not tested or not shown.

SMILES | hERG rescue | KCNQ1 act | KCNK9 block | Kir21 inh | KCNQ1 inh | KCNK3 inh
CCOC(=O)c1cnn(-c2ccccc2)c1-n1cccc1C(=O)C(=O)N(CC)CC | i | i | i | i | i | i
Cc1nc(N2CCN(c3ccccn3)CC2)c2c(C)c(C(=O)Nc3c(F)cc(F)cc3Br)sc2n1 | i | i | i | i | 6 | i
CN1CCCC1CCNC1C2CC3CC(C2)CC1C3 (stereo not drawn) | i | i | i | -4.68 | i | i
Cc1cc(S(=O)(=O)N2CCOCC2)ccc1OCC(=O)NCc1ccco1 | 6.7 | i | i | i | i | i
COc1ccc2c(c1)O[C@@H](c1cccc(C(F)(F)F)c1)[C@H](OC(=O)NCCc1ccc(OC)c(OC)c1)C2=O | 8.4 | 8 | i | i | i | nt
COc1ccc(CNCCc2ccc(Cl)cc2)cc1OCc1ccccc1 | i | i | i | -6.39 | 10 | -9.5
O=C(CN1CCN(c2cccc(C(F)(F)F)c2)CC1)N(C1CCCC1)C1CCS(=O)(=O)C1 (stereo not drawn) | nt | nt | nt | nt | nt | -8.7
CCCc1nc2c(s1)CCc1onc(-c3ccc(Br)cc3)c1-2 | i | i | i | i | i | i
CCOCCCNCC(O)c1ccccc1 (stereo not drawn) | i | i | i | i | i | i
N#CC1=C(SCc2ccccc2)NC(=O)CC1c1ccccc1 (stereo not drawn) | i | i | i | -11 | i | i
CCOC(=O)N1CCC(N2C(=O)c3ccc(C(=O)Nc4ccc(OC)cc4)cc3C2=O)CC1 | i | i | i | i | i | i
COc1ccccc1N1CCN(C(c2ccccc2Cl)c2nnnn2C(C)(C)C)CC1 (stereo not drawn) | nt | nt | nt | nt | nt | i
O=C(NCc1ccco1)C1CCCN1C(=O)Nc1ccccc1Cl (stereo not drawn) | i | i | i | i | i | i
O/N=C\c1ccccc1Oc1ccc(F)cc1 | i | i | i | i | i | i
O=C(COC(=O)C1CC(=O)N(Cc2ccco2)C1)Nc1nc(-c2ccc(F)cc2)cs1 (stereo not drawn) | nt | nt | nt | nt | nt | i
COC(=O)c1ccccc1NC(=S)NC(=O)COc1ccccc1Cl | i | i | i | i | i | i
Cc1ccc(SC(CC(=O)c2ccc(F)cc2)C(=O)O)cc1 (stereo not drawn) | i | i | i | i | i | i
C/C(=N\NC(=O)c1nn(C)cc1Br)c1cccc(NC(=O)c2ccncc2)c1 | i | i | i | i | i | i
COC(=O)c1ccc(NC(=S)NC(=O)c2cc(-c3ccccc3)nc3ccccc23)cc1 | 6.2 | 29 | i | i | i | i
COc1ccc(CCNc2nc(-c3ccc(O)cc3)cs2)cc1OC | i | i | i | -4.63 | i | i
CCc1c(O)nc(SCc2ccccc2)n(C(C)CC)c1=O (stereo not drawn) | i | i | i | i | i | i
CCCCNC(=O)C1CCN(Cc2ccc(OCc3ccccc3)c(OC)c2)CC1 | i | i | i | i | i | i
COc1cc(/C=C2/SC(=S)NC2=O)ccc1OS(=O)(=O)c1ccc(C)cc1 | i | 48 | i | i | i | i
CCC(C(=O)Nc1ccccc1N1CCCC1)c1ccccc1 (stereo not drawn) | i | i | i | i | i | i
Cc1ccc(OCCn2c(C)c(/C=N/n3cnnc3)c3ccccc32)cc1 | i | i | i | i | i | i
SMILES | hERG rescue | KCNQ1 act | KCNK9 block | Kir21 inh | KCNQ1 inh | KCNK3 inh
O=C(CSc1nncs1)NC1CCCCCCC1 | nt | nt | nt | nt | nt | i
Cc1ccc(CNC(=O)C2CCCN(c3nc(C)cc(C)n3)C2)cc1 (stereo not drawn) | i | i | i | i | i | i
COc1ccc(C(c2c[nH]c3ccccc23)c2c[nH]c3ccccc23)cc1O | i | i | i | i | 7 | i
O=C(CCC1CCCCC1)NCc1ccc(F)cc1 | i | i | i | i | i | i
CC(C)CC(C(=O)Nc1cccc(O)c1)N1C(=O)c2ccccc2C1=O (stereo not drawn) | i | i | i | i | i | i
CN(C(=S)NC(=O)CCCOc1ccc(Cl)cc1Cl)c1ccccc1 | i | i | i | -4.9 | i | i
CNc1ccc(/C=C/C(=O)c2ccc3c(c2)OCCO3)cc1[N+](=O)[O-] | i | i | i | i | 10 | i
COc1cc(CN(C)CCc2ccccc2)ccc1OCc1ccccc1 | i | i | i | -7.62 | i | i
CC(C)(C)OC(=O)NN1CC(=O)N2Cc3ccccc3C[C@@H]2C1=O | i | i | i | i | i | i
CCCCn1c(NC(=O)c2ccc(Br)o2)c(S(=O)(=O)c2ccccc2)c2nc3ccccc3nc21 | i | i | i | i | 12 | i
O=C(Nc1nc(-c2cccs2)cs1)c1cccc(S(=O)(=O)N2CCCCC2)c1 | i | i | -6.6 | i | i | i
Cc1nc(N2CCN(Cc3ccccc3)CC2)c(C#N)c2c1COC(C)(C)C2 | i | i | i | -7.5 | i | i
CC1(C)C[C@@H]2C[C@@](C)(CN2C(=O)c2cc(COc3cccc(C(F)(F)F)c3)on2)C1 | i | i | i | i | 7 | i
COCc1nc2ccccc2n1Cc1cccc(C)c1 | i | i | i | i | i | i
COc1ccccc1C(=O)NNC(=S)NC(=O)c1sc2ccccc2c1Cl | 25 | 25 | i | i | i | i
COc1ccccc1CNC(=O)C1(NC(=O)Nc2ccc(C)cc2)CCCCC1 | i | i | i | i | i | i
c1ccc(C2OC3c4cccc5cccc(c45)C3N2c2ccccc2)cc1 (stereo not drawn) | i | i | -7.9 | i | i | i
CC(=O)Nc1ccc(S(=O)(=O)NC2CC2)cc1 | i | i | i | i | i | i
COc1ccc(-c2ccncc2)cc1OC | i | i | i | i | i | i
Cc1ccc(C)n1-n1c(C)nc2scc(-c3ccccc3)c2c1=O | i | i | i | i | i | i
CC(C)(O)C(=O)NNC(=S)Nc1cccc(C(F)(F)F)c1 | i | i | i | i | 7 | i
C#CCOCCOCCOCCNc1nc(N2CCN(C(=O)C([C@@H](C)CC)n3cc(C(N)Cc4ccc(O)cc4)nn3)CC2)nc(N2CCN(C(=O)[C@H](CCC(=O)O)n3cc(C(N)CC(C)C)nn3)CC2)n1 (stereo partly drawn) | i | 24 | i | i | i | i
CSc1cccc(NC(=O)COC(=O)c2ccccn2)c1 | nt | nt | nt | nt | nt | i
Cc1nc2c3cc(F)ccc3n(Cc3ccccc3)c2s1 | i | i | i | i | i | i
COC(=O)c1ccc(NC(=O)Nc2ccc(F)cc2)cc1 | i | i | i | i | 6 | i
SMILES | hERG rescue | KCNQ1 act | KCNK9 block | Kir21 inh | KCNQ1 inh | KCNK3 inh
COc1ccc(-n2c(-c3ccc(Cl)cc3)c[n+]3c2CCc2ccccc2-3)cc1 | i | i | i | i | 11 | i
Cc1cc(C)c2c(N)c(C(=O)Nc3ccc(F)cc3)sc2n1 | i | i | i | i | i | i
CC(=O)N1c2ccc(S(=O)(=O)N3CCCCC3)cc2CC1C(=O)NCc1cccc(Cl)c1 (stereo not drawn) | i | i | i | i | i | i
CCOC(=O)C1=C(C)N(C)C(C)=C(C(=O)OCC)C1c1ccc(Cl)cc1 | i | i | i | i | i | i
OCCCCNCc1ccc(OCc2ccc(Cl)cc2Cl)cc1 | i | i | i | -7.13 | i | i
Cc1occc1C(=O)NCCCCNC(=O)c1ccoc1C | i | i | i | i | i | i
CC1(CCc2ccccc2)NC(=S)N(c2ccc(Cl)cc2)N1 (stereo not drawn) | i | i | i | i | i | i
